Among the data in ChEMBL document CHEMBL5352450, “Synthesis and structure-activity relationship studies of original cyclic diadenosine derivatives as nanomolar inhibitors of NAD kinase from pathogenic bacteria” (Eur J Med Chem, 2023) are Ki and Activity values, retold here.

Each structure is given as a SMILES string. Activity calls are given as the source filed them. No cut-off for these calls is given here.

One assay has as its target T1, NAD kinase 1 (Listeria monocytogenes serotype 4b (strain F2365), UniProt Q721J8).
T1 sequence (Q721J8 whole entry): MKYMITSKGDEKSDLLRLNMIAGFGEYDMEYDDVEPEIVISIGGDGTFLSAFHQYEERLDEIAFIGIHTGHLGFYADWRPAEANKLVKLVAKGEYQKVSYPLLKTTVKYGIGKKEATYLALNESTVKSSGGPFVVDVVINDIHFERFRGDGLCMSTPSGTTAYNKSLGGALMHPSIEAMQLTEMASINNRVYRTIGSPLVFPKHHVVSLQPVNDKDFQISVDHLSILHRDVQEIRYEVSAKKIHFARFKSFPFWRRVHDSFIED
The assay can be described thus: Inhibition of Listeria monocytogenes NADK1 expressed in Escherichia coli assessed as inhibition constant measured every 32 secs for 32 mins by absorbance based analysis.

Assay [1] deals with Staphylococcus aureus. The assay can be described thus: Antibacterial activity against Staphylococcus aureus assessed as bacterial growth inhibition in presence of polymyxin B by microplate reader assay. It counts as functional, organism-based. Put shortly:
(§1)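 Same diluted-culture BHI set-up (S. aureus Xen36 in 25% PBS/10% DMSO; L. monocytogenes EGDe in 25% PBS/1% DMSO) with each compound plus polymyxin B at 20, 40, 60 or 80 µg/mL. Incubated shaking at 200 rpm, 37°C; growth monitored by microplate reader.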

For assay [2], the system named is Listeria monocytogenes. The assay can be described thus: Antibacterial activity against Listeria monocytogenes assessed as bacterial growth inhibition in presence of polymyxin B by microplate reader assay. It counts as functional, organism-based. A digest of the protocol:
as §1

Assay [3] relates to Staphylococcus aureus. The assay can be described thus: Antibacterial activity against Staphylococcus aureus assessed as reduction in bacterial growth at 0.01 ug/ml incubated for 6 hrs by microplate reader assay. It counts as functional, organism-based. The note with it: dose 0.01 µg/ml. Put shortly:
(§2)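 Overnight 37°C BHI cultures (S. aureus Xen36; L. monocytogenes EGDe) diluted 1:100 into BHI with compound at 0.01 µg/mL in 25% PBS/10% DMSO (S. aureus) or 25% PBS/1% DMSO (Listeria). Controls: vehicle and 10 µg/mL levofloxacin. Shaken at 200 rpm, 37°C, 6 h; growth read on plate reader as percent growth; n=6 biological replicates, one-way ANOVA.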

Assay [4] relates to Listeria monocytogenes. The assay can be described thus: Antibacterial activity against Listeria monocytogenes assessed as reduction in bacterial growth at 0.01 ug/ml incubated for 6 hrs by microplate reader assay. It counts as functional, organism-based. The conditions noted are these: dose 0.01 µg/ml. Put shortly: as §2

As a reminder, the Ki is a dissociation constant, usually derived from enzyme kinetics or from competition with a known ligand.

`NCCS(=O)(=O)NC[C@H]1O[C@@H](n2c(C#CCN(CC(=O)O)C[C@H]3O[C@@H](n4cnc5c(N)ncnc54)[C@H](O)[C@@H]3O)nc3c(N)ncnc32)[C@H](O)[C@@H]1O`: the Ki on NAD kinase 1 was found to be 91 µM.
Take `NCCNC(=O)NC[C@H]1O[C@@H](n2c(C#CCN(CC(=O)O)C[C@H]3O[C@@H](n4cnc5c(N)ncnc54)[C@H](O)[C@@H]3O)nc3c(N)ncnc32)[C@H](O)[C@@H]1O`: the Ki at NAD kinase 1 was 18 µM.
`Nc1ncnc2c1ncn2[C@@H]1O[C@H](CN2CC#Cc3nc4c(N)ncnc4n3[C@@H]3O[C@H](CNS(=O)(=O)CCNC(=O)C2)[C@@H](O)[C@H]3O)[C@@H](O)[C@H]1O`: the result in the assay with Staphylococcus aureus [1] was Active. Also, the outcome with Listeria monocytogenes [2], in the assay on Staphylococcus aureus [3] and in the assay with Listeria monocytogenes [4] was inactive. The Ki at NAD kinase 1 worked out at 0.054 µM.
For `Nc1ncnc2c1ncn2[C@@H]1O[C@H](CN2CC#Cc3nc4c(N)ncnc4n3[C@@H]3O[C@H](CNC(=O)CCNC(=O)C2)[C@@H](O)[C@H]3O)[C@@H](O)[C@H]1O`, the outcome in the assay on Staphylococcus aureus [1] was Active. Further, the result in the assay with Listeria monocytogenes [2], in the assay on Staphylococcus aureus [3] and in the assay on Listeria monocytogenes [4] was inactive. Also, the Ki on NAD kinase 1 was 0.504 µM.
Regarding `NCCC(=O)NC[C@H]1O[C@@H](n2c(C#CCN(CC(=O)O)C[C@H]3O[C@@H](n4cnc5c(N)ncnc54)[C@H](O)[C@@H]3O)nc3c(N)ncnc32)[C@H](O)[C@@H]1O`, at NAD kinase 1, the Ki worked out at 19 µM.
Consider `Nc1ncnc2c1ncn2[C@@H]1O[C@H](CN2CC#Cc3nc4c(N)ncnc4n3[C@@H]3O[C@H](CNC(=O)CNC(=O)C2)[C@@H](O)[C@H]3O)[C@@H](O)[C@H]1O`, for which, in the assay on Staphylococcus aureus [1], the result was Active. In addition, the outcome in the assay on Listeria monocytogenes [2], in the assay with Staphylococcus aureus [3] and with Listeria monocytogenes [4] was inactive. For the same compound, on NAD kinase 1, the Ki turned out to be 15 µM.
Take `NCCS(=O)(=O)NC[C@H]1O[C@@H](n2c(C#CCOC[C@H]3O[C@@H](n4cnc5c(N)ncnc54)[C@H](O)[C@@H]3O)nc3c(N)ncnc32)[C@H](O)[C@@H]1O`: on NAD kinase 1, the Ki amounted to 5.5 µM.
With `Nc1ncnc2c1ncn2[C@@H]1O[C@H](CN2CC#Cc3nc4c(N)ncnc4n3[C@@H]3O[C@H](CNC(=O)NCCCNC(=O)C2)[C@@H](O)[C@H]3O)[C@@H](O)[C@H]1O`, in the assay with Staphylococcus aureus [1], the outcome was Active. Besides, the result in the assay on Listeria monocytogenes [2], with Staphylococcus aureus [3] and in the assay with Listeria monocytogenes [4] was inactive. Moreover, the Ki on NAD kinase 1 was 0.177 µM.
`Nc1ncnc2c1ncn2[C@@H]1O[C@H](COCC#Cc2nc3c(N)ncnc3n2[C@@H]2O[C@H](CO)[C@@H](O)[C@H]2O)[C@@H](O)[C@H]1O`: the outcome with Listeria monocytogenes [4] was inactive.
Same read-out and setting: as for `C[C@H]1COc2c(N3CCN(C)CC3)c(F)cc3c(=O)c(C(=O)O)cn1c23`, the entry is “inactive”.
Consider `NCC(=O)NC[C@H]1O[C@@H](n2c(C#CCN(CC(=O)O)C[C@H]3O[C@@H](n4cnc5c(N)ncnc54)[C@H](O)[C@@H]3O)nc3c(N)ncnc32)[C@H](O)[C@@H]1O`, for which the Ki on NAD kinase 1 is 104 µM.
The same measure, in the same setting: as for `NCCN(CC#Cc1nc2c(N)ncnc2n1[C@@H]1O[C@H](CNC(=O)CC(=O)O)[C@@H](O)[C@H]1O)C[C@H]1O[C@@H](n2cnc3c(N)ncnc32)[C@H](O)[C@@H]1O`, the figure is 53 µM.
Turning to `Nc1ncnc2c1ncn2[C@@H]1O[C@H](CN2CC#Cc3nc4c(N)ncnc4n3[C@@H]3O[C@H](CNC(=O)CC(=O)NCC2)[C@@H](O)[C@H]3O)[C@@H](O)[C@H]1O`, in the assay on Staphylococcus aureus [1], the outcome was Active. Further, the result in the assay with Listeria monocytogenes [2], in the assay with Staphylococcus aureus [3] and with Listeria monocytogenes [4] was inactive. In addition, on NAD kinase 1, the Ki stood at 6.8 µM.
In the case of `Nc1ncnc2c1ncn2[C@@H]1O[C@H](CN2CC#Cc3nc4c(N)ncnc4n3[C@@H]3O[C@H](CNC(=O)NCCNC(=O)C2)[C@@H](O)[C@H]3O)[C@@H](O)[C@H]1O`, the outcome in the assay with Staphylococcus aureus [1] was Active. The outcome in the assay on Listeria monocytogenes [2], in the assay with Staphylococcus aureus [3] and in the assay with Listeria monocytogenes [4] was inactive. In addition, the Ki on NAD kinase 1 was 7.6 µM.
`NCCCNC(=O)NC[C@H]1O[C@@H](n2c(C#CCN(CC(=O)O)C[C@H]3O[C@@H](n4cnc5c(N)ncnc54)[C@H](O)[C@@H]3O)nc3c(N)ncnc32)[C@H](O)[C@@H]1O`: at NAD kinase 1, the Ki amounted to 16 µM.
